Results from ChEMBL document CHEMBL1687798, “In vitro mitochondrial toxicity of metacavir, a new nucleoside reverse transcriptase inhibitor for treatment of hepatitis B virus” (Antimicrob Agents Chemother, 2010).

Assays:
Type in all cases: cell-based
[1] = system: HepG2; test: Cytotoxicity against human HepG2 cells assessed as inhibition of mitochondrial respiratory chain complex III activity at 50 uM after 15 days relative to control; conditions: hepg2, 360 h
[2] = system: HepG2; test: Cytotoxicity against human HepG2 cells assessed as inhibition of mitochondrial respiratory chain complex IV activity at 250 uM after 15 days relative to control; conditions: hepg2, 360 h
[3] = system: HepG2; test: Cytotoxicity against human HepG2 cells assessed as increase in extracellular lactate secretion at 10 to 250 uM after 15 days relative to control; conditions: hepg2, 360 h
Method in brief: (§1)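 Extracellular lactate in HepG2 culture medium measured with a lactic acid kit after 15 days of exposure. Medium and drug renewed every 3 days. Expressed as mg lactic acid per 10⁶ cells, then as percent of 0.1% DMSO vehicle control. n = 3.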

[4] = system: HepG2; test: Cytotoxicity against human HepG2 cells assessed as inhibition of mitochondrial respiratory chain complex II activity after 15 days relative to control; conditions: hepg2, 360 h
[5] = system: HepG2; test: Cytotoxicity against human HepG2 cells assessed as inhibition of mitochondrial respiratory chain complex IV activity at 10 uM after 15 days relative to control; conditions: hepg2, 360 h
[6] = system: HepG2; test: Cytotoxicity against human HepG2 cells assessed as inhibition of mitochondrial respiratory chain complex IV activity after 15 days relative to control; conditions: hepg2, 360 h
[7] = system: HepG2; test: Cytotoxicity against human HepG2 cells assessed as inhibition of mitochondrial respiratory chain complex IV activity at 50 uM after 15 days relative to control; conditions: hepg2, 360 h
[8] = system: HepG2; test: Cytotoxicity against human HepG2 cells assessed as inhibition of mitochondrial respiratory chain complex II activity at 10 uM after 15 days relative to control; conditions: hepg2, 360 h
[9] = system: HepG2; test: Cytotoxicity against human HepG2 cells assessed as inhibition of mitochondrial respiratory chain complex I activity after 15 days relative to control; conditions: hepg2, 360 h
[10] = system: HepG2; test: Cytotoxicity against human HepG2 cells assessed as inhibition of mitochondrial respiratory chain complex III activity at 250 uM after 15 days relative to control; conditions: hepg2, 360 h
[11] = system: HepG2; test: Cytotoxicity against human HepG2 cells assessed as reduction in viable cells upto 250 uM after 15 days by trypan blue dye exclusion assay relative to control; conditions: hepg2, 360 h
Method in brief: (§2)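 HepG2 cells seeded at 5 × 10⁵/ml in MEM with 10% FBS and 1 mM pyruvate. Exposed for 6, 9 and 15 days, with medium and drug renewed every 3 days. Viable cells counted by trypan blue exclusion on a hemocytometer and expressed as percent of 0.1% DMSO control; three independent experiments.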

[12] = system: HepG2; test: Cytotoxicity against human HepG2 cells assessed as lipid droplet formation at 250 uM after 15 days by electron microscopy relative to control; conditions: hepg2, 360 h
Method in brief: (§3)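 HepG2 cells exposed 15 days, then fixed in 2.5% glutaraldehyde 1 h, postfixed in 1% osmium tetroxide 1 h, dehydrated through graded ethanol and propylene oxide, Epon-embedded, sectioned, and stained with uranyl acetate and lead citrate. Examined by transmission EM; >10 fields per treatment at low or high magnification; three independent experiments. DMSO 0.1% vehicle control.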

[13] = system: HepG2; test: Cytotoxicity against human HepG2 cells assessed as inhibition of mitochondrial respiratory chain complex I activity at 250 uM after 15 days relative to control; conditions: hepg2, 360 h
[14] = system: HepG2; test: Cytotoxicity against human HepG2 cells assessed as mitochondrial swelling at 250 uM after 15 days by electron microscopy relative to control; conditions: hepg2, 360 h; method in brief: as §3
[15] = system: HepG2; test: Cytotoxicity against human HepG2 cells assessed as inhibition of mitochondrial respiratory chain complex I activity at 50 uM after 15 days relative to control; conditions: hepg2, 360 h
[16] = system: HepG2; test: Cytotoxicity against human HepG2 cells assessed as reduction in mitochondrial DNA content at 50 uM after 15 days by RT-PCR method relative to control; set-up: scale not given: the % may be the effect or the level left; conditions: hepg2, 360 h
Method in brief: (§4)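 Total DNA extracted from HepG2 cells after 15-day exposure. Cells reseeded every 5 days; compounds added from 1,000× DMSO stocks, final DMSO 0.1%. Cytochrome b and actin copies measured by TaqMan real-time PCR against plasmid standard curves, 45 cycles. mtDNA/nDNA ratio expressed as percent of DMSO control; three independent experiments.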

[17] = system: HepG2; test: Cytotoxicity against human HepG2 cells assessed as inhibition of mitochondrial respiratory chain complex II activity at 250 uM after 15 days relative to control; conditions: hepg2, 360 h
[18] = system: HepG2; test: Cytotoxicity against human HepG2 cells assessed as inhibition of mitochondrial respiratory chain complex II activity at 50 uM after 15 days relative to control; conditions: hepg2, 360 h
[19] = system: HepG2; test: Cytotoxicity against human HepG2 cells assessed as inhibition of mitochondrial respiratory chain complex III activity at 10 uM after 15 days relative to control; conditions: hepg2, 360 h
[20] = system: HepG2; test: Cytotoxicity against human HepG2 cells assessed as inhibition of mitochondrial respiratory chain complex III activity after 15 days relative to control; conditions: hepg2, 360 h
[21] = system: HepG2; test: Cytotoxicity against human HepG2 cells assessed as reduction in mitochondrial DNA content at 250 uM after 15 days by RT-PCR method relative to control; set-up: scale not given: the % may be the effect or the level left; conditions: hepg2, 360 h; method in brief: as §4
[22] = system: HepG2; test: Cytotoxicity against human HepG2 cells assessed as reduction in mitochondrial DNA content at 10 uM after 15 days by RT-PCR method relative to control; set-up: scale not given: the % may be the effect or the level left; conditions: hepg2, 360 h; method in brief: as §4
[23] = system: HepG2; test: Cytotoxicity against human HepG2 cells assessed as inhibition of mitochondrial respiratory chain complex I activity at 10 uM after 15 days relative to control; conditions: hepg2, 360 h
[24] = system: HepG2; test: Cytotoxicity against human HepG2 cells assessed as reduction in viable cells at 10 uM after 15 days by trypan blue dye exclusion assay relative to control; conditions: hepg2, 360 h; method in brief: as §2
[25] = system: HepG2; test: Cytotoxicity against human HepG2 cells assessed as mitochondrial swelling at 10 uM after 15 days by electron microscopy relative to control; conditions: hepg2, 360 h; method in brief: as §3
[26] = system: HepG2; test: Cytotoxicity against human HepG2 cells assessed as disrupted mitochondrial cristae at 10 uM after 15 days by electron microscopy relative to control; conditions: hepg2, 360 h; method in brief: as §3
[27] = system: HepG2; test: Cytotoxicity against human HepG2 cells assessed as increase in extracellular lactate secretion at 10 uM after 15 days relative to control; conditions: hepg2, 360 h; method in brief: as §1
[28] = system: HepG2; test: Cytotoxicity against human HepG2 cells assessed as increase in extracellular lactate secretion at 50 uM after 15 days relative to control; conditions: hepg2, 360 h; method in brief: as §1
[29] = system: HepG2; test: Cytotoxicity against human HepG2 cells assessed as slight increase in mitochondrial size at 50 uM after 15 days by electron microscopy relative to control; conditions: hepg2, 360 h; method in brief: as §3
[30] = system: HepG2; test: Cytotoxicity against human HepG2 cells assessed as reduction in viable cells at 50 uM after 15 days by trypan blue dye exclusion assay relative to control; conditions: hepg2, 360 h; method in brief: as §2
[31] = system: HepG2; test: Cytotoxicity against human HepG2 cells assessed as reduction in viable cells at 50 uM after 6 days by trypan blue dye exclusion assay relative to control; conditions: hepg2, 144 h; method in brief: as §2

**Q.** What does the source list for `COc1nc(N)nc2c1ncn2[C@H]1CC[C@@H](CO)O1` [METACAVIR]?
**A.** Activity [1]: Toxic; Activity [2]: Toxic; Activity [3]: Non-toxic; Activity [4]: Dose-dependent effect; Activity [5]: Non-toxic; Activity [6]: Dose-dependent effect; Activity [7]: Toxic; Activity [8]: Non-toxic; Activity [9]: Dose-dependent effect; Activity [10]: Toxic; Activity [11]: Non-toxic; Activity [12]: Toxic; Activity [13]: Toxic; Activity [14]: Toxic; Activity [15]: Toxic; Activity [16]: 80%; Activity [17]: Toxic; Activity [18]: Non-toxic; Activity [19]: Non-toxic; Activity [20]: Dose-dependent effect; Activity [21]: 60%; Activity [22]: Non-toxic; Activity [23]: Non-toxic

**Q.** How did the Activity [24] turn out when `Nc1ccn([C@H]2CC[C@@H](CO)O2)c(=O)n1` [ZALCITABINE] was run?
**A.** < 30%

**Q.** And the Activity [25]?
**A.** Toxic

**Q.** And the Activity [5]?
**A.** Toxic

**Q.** And the Activity [8]?
**A.** Toxic

**Q.** What about the Activity [26] of the same compound?
**A.** Toxic

**Q.** And the Activity [19]?
**A.** Toxic

**Q.** What about the Activity [27] of the same compound?
**A.** 170%

**Q.** And the Activity [22]?
**A.** 3%

**Q.** And the Activity [23]?
**A.** Toxic

**Q.** With `Cc1cn([C@H]2C[C@H](N=[N+]=[N-])[C@@H](CO)O2)c(=O)[nH]c1=O` [ZIDOVUDINE] as the compound, how does the Activity [28] read?
**A.** 300%

**Q.** What about the Activity [29] of the same compound?
**A.** Toxic

**Q.** And the Activity [1]?
**A.** Toxic

**Q.** And the Activity [30]?
**A.** 60%

**Q.** And the Activity [31]?
**A.** Toxic

**Q.** And the Activity [7]?
**A.** Toxic

**Q.** And the Activity [15]?
**A.** Toxic

**Q.** And the Activity [16]?
**A.** Non-toxic

**Q.** And the Activity [18]?
**A.** Toxic
